Data set [1] is described as follows: Half life in mouse liver microsomes at 5 uM in presence of UDPGA. The format is ADME, Microsome. The method, boiled down: (§1)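 Human or mouse liver microsomes (1.0 mg protein/ml) were pretreated with 25 µg/ml alamethicin in 50 mM Tris-HCl, pH 7.5, at 4 °C for 30 min to release UGTs. Compound at 5 µM was then incubated with 2 mM UDPGA at 37 °C for 60 min. The reaction was quenched with three volumes of acetonitrile and centrifuged.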
Background: Microsomes from liver hold many membrane-bound enzymes, among them those of drug oxidation.

Data set [2] can be described thus: Half life in mouse liver microsomes at 1 uM in presence of NADPH. In kind it is ADME, Microsome. The method, boiled down: (§2)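 Compound at 1 µM was incubated at 37 °C for 30 min with human or mouse liver microsomes (0.5 mg protein/ml) in 50 mM phosphate buffer, pH 7.4, with 1 mM NADPH. The reaction was quenched with three volumes of acetonitrile and centrifuged. Remaining compound in the supernatant was quantified by LC/MS.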

In another data set the test system is PC-3. Kind of data set: Cytotoxicity against PTEN-deficient human PC3 cells assessed as growth inhibition after 96 hrs. In kind it is functional, cell-based. The settings on record: PC-3, 96 h. The procedure, abridged: (§3)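 KPL-4 breast, HCT116 colon and PC-3 prostate cancer cells were exposed to a range of compound concentrations for 96 h. Growth inhibition was read with Cell Counting Kit-8.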

Another data set concerns HCT-116. Kind of data set: Cytotoxicity against human HCT116 cells expressing PI3Kalpha H1047R mutant assessed as growth inhibition after 96 hrs. The settings on record: HCT-116, 96 h. The format is functional, cell-based. The procedure, abridged: as §3
Data set [3] is described as follows: AUC in BALB/c nu mouse at 100 mg/kg, po. In kind it is ADME, organism-based. More on the design: dose 100 mg/kg, route oral. The settings on record: plasma. The method, boiled down: (§4)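 Female BALB/c-nu mice, n = 2 per group, dosed iv at 10 mg/kg or po at 100 mg/kg. Heparinized blood drawn at 0.08, 0.25, 2, 4, 7 and 24 h after iv dosing, and at 0.50, 2, 4, 7 and 24 h after po dosing. Plasma stored at -80 °C and assayed by LC–MS/MS. Parameters come from non-compartmental analysis and are the mean of two animals.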

The nature of data set [4]: Antitumor activity against human KPL4 cells expressing PI3Kalpha H1047R mutant xenografted in BALB nu/nu mouse assessed as tumor growth inhibition at 80mg/kg, po qd relative to control. The format is functional. The settings on record: read-out: TGI. The procedure, abridged:
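KPL-4 cells were injected orthotopically into the mammary fat pad of female BALB-nu/nu mice. Tumors were measured with a gauge twice weekly, with volume = length × width²/2. Once tumors reached about 200 mm³, mice were randomized (n = 5 per group) and treatment began.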
On the technique in general: A xenograft is tissue or cells of one species grown in another, often human tumour cells in immunodeficient mice.

Data set [5] is described as follows: Apparent oral clearance in BALB/c nu mouse at 100 mg/kg. In kind it is ADME, organism-based. The settings on record: in vivo. More on the design: dose 100 mg/kg, route oral. The procedure, abridged: as §4
Data set [6] is described as follows: Half life in BALB/c nu mouse at 100 mg/kg, po. In kind it is ADME, organism-based. More on the design: dose 100 mg/kg, route oral. To be noted: in vivo. The method, boiled down: as §4
A short description of data set [7]: Cmax in BALB/c nu mouse at 100 mg/kg, po. In kind it is ADME, organism-based. More on the design: dose 100 mg/kg, route oral. To be noted: in vivo. The method, boiled down: as §4
Data set [8] can be described thus: Half life in BALB/c nu mouse at 10 mg/kg, iv. More on the design: dose 10 mg/kg, route intravenous. The settings on record: in vivo. In kind it is ADME, organism-based. The method, boiled down:
as §4

A short description of data set [9]: AUC in BALB/c nu mouse at 10 mg/kg, iv. The format is ADME, organism-based. More on the design: dose 10 mg/kg, route intravenous. The settings on record: plasma. The procedure, abridged: as §4
A short description of data set [10]: Cytotoxicity against human KPL4 cells expressing PI3Kalpha H1047R mutant assessed as growth inhibition after 96 hrs. In kind it is functional, cell-based. To be noted: KPL4, 96 h. The method, boiled down:
as §3

Data set [11] in a line: Half life in human liver microsomes at 5 uM in presence of UDPGA. The format is ADME, Microsome. The procedure, abridged:
as §1

Data set [12] deals with Phosphatidylinositol 4,5-bisphosphate 3-kinase catalytic subunit alpha isoform (Homo sapiens, UniProt P42336). Kind of data set: Inhibition of PI3Kalpha (unknown origin) using phosphatidylinositol 4,5-bisphosphate as substrate. The method, boiled down:
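Recombinant PI3Kα (p110α/p85α) activity was measured with the Adapta Universal Kinase Assay using PIP2:PS lipid substrate.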

The nature of data set [13]: Half life in human liver microsomes at 1 uM in presence of NADPH. In kind it is ADME, Microsome. The procedure, abridged: as §2

Structures are written as SMILES.

Chain of Phosphatidylinositol 4,5-bisphosphate 3-kinase catalytic subunit alpha isoform (P42336 whole entry, canonical isoform): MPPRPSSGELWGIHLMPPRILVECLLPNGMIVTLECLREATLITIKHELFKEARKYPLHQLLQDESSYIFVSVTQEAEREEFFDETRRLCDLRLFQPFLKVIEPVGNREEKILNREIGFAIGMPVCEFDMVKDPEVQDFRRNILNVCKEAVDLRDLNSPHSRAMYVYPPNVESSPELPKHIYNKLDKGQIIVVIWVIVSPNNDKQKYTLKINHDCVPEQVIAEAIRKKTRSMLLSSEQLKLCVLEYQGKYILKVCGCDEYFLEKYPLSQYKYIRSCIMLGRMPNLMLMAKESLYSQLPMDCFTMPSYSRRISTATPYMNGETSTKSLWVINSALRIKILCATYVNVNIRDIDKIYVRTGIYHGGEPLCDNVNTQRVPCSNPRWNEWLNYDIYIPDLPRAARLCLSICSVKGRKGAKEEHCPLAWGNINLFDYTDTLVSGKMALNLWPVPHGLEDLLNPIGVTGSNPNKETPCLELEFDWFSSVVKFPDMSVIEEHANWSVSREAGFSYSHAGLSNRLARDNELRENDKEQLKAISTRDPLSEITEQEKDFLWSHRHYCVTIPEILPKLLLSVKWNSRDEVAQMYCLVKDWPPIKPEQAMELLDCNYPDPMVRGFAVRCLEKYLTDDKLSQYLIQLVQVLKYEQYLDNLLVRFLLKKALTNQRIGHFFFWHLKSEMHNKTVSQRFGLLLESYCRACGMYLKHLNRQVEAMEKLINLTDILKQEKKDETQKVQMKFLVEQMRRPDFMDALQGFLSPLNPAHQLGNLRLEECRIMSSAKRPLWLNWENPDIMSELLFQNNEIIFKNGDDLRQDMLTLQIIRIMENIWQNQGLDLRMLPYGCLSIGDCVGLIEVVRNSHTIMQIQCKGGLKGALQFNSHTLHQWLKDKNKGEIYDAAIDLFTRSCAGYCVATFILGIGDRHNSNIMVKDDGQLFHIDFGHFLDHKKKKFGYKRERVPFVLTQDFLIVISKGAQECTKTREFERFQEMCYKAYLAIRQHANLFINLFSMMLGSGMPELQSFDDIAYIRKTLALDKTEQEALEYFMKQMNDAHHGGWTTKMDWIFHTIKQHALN

Broadly, the half-life is the time in which the quantity being followed falls by half. Usually IC50 stands for the concentration that inhibits the measured activity by half. With `Oc1cccc(-c2nc(N3CCOCC3)nc3c2CCN3c2ccncc2)c1`, the half-life at 5 µM in data set [1] was 0.102 h. For the same molecule, in data set [2], the half-life at 1 µM amounted to 0.333 h. The IC50 is 140 nM in the data set with PC-3 and 720 nM in the data set with HCT-116. As usually defined, the AUC is the area under the concentration-time curve, a measure of exposure. A high value points to more exposure. As a reminder, the CL/F is the apparent clearance, not corrected for the fraction that reaches the circulation. A word on the Cmax: it is the peak of the concentration-time curve. For the molecule `Nc1ncc(-c2nc(N3CCOCC3)nc3c2CCN3c2cccnc2)cn1`, the half-life at 5 µM in [1] and in data set [11] was greater than 1 h each time. The results for the AUC in data set [3] and in [9] were 19400 ng·h/mL and 4690 ng·h/mL, respectively. The inhibition in vivo at 80 mg/kg in data set [4] was found to be 166%. Also, the apparent clearance (CL/F) in data set [5] amounted to 86.1 mL/min/kg. Further, the figures for the half-life in [6] and in data set [8] were 6.58 h and 10.3 h, respectively. Besides, in [7], the Cmax came out at 4190 ng/mL. Also, the half-life at 1 µM in [2] came to 1.05 h. Also, the IC50 was 15 nM in data set [10], 420 nM in the data set with PC-3 and 170 nM in the data set on HCT-116. The molecule `NC(=O)c1cccc(-c2nc(N3CCOCC3)nc3c2CCN3c2ccncc2)c1` gave an IC50 in data set [12] of 19000 nM. Same read-out and setting: to `CNC(=O)c1cccc(-c2nc(N3CCOCC3)nc3c2CCN3c2ccncc2)c1` belongs 2400 nM; to `CNS(=O)(=O)c1cccc(-c2nc(N3CCOCC3)nc3c2CCN3c2ccncc2)c1`, greater than 50000 nM; to `c1cc(N2CCc3c(-c4ccc5cn[nH]c5c4)nc(N4CCOCC4)nc32)ccn1`, greater than 50000 nM. `c1cc(N2CCc3c(-c4ccc5[nH]ncc5c4)nc(N4CCOCC4)nc32)ccn1` returned an IC50 in data set [12] greater than 50000 nM.

`Nc1n[nH]c2cc(-c3nc(N4CCOCC4)nc4c3CCN4c3ccncc3)ccc12` came in with an IC50 in data set [12] greater than 50000 nM. `c1cc(-c2nc(N3CCOCC3)nc3c2CCN3c2ccncc2)c2cn[nH]c2c1` returned an IC50 in [12] greater than 50000 nM. In the case of `c1cc(-c2nc(N3CCOCC3)nc3c2CCN3c2ccncc2)c2[nH]ncc2c1`, the IC50 in [12] is greater than 50000 nM. For the molecule `c1cc(-c2nc(N3CCOCC3)nc3c2CCN3c2ccncc2)ccn1`, the IC50 in data set [12] worked out at 22600 nM. The molecule `c1cncc(-c2nc(N3CCOCC3)nc3c2CCN3c2ccncc2)c1` registered a half-inhibitory concentration (IC50) in [12] of 1700 nM. Still for that read-out and setting: to `c1cc(N2CCc3c(-c4cncnc4)nc(N4CCOCC4)nc32)ccn1` belongs 440 nM. For the molecule `Nc1ncc(-c2nc(N3CCOCC3)nc3c2CCN3c2ccncc2)cn1`, the half-life at 5 µM in data set [1] and in [11] was greater than 1 h throughout. Besides, the half-life at 1 µM in [13] was 2.12 h; in [2], 0.45 h. In addition, the IC50 in data set [10] was found to be 29 nM; in the data set with PC-3, 120 nM; in the data set on HCT-116 it was 91 nM; in data set [12], 26 nM. In data set [12], `Oc1cccc(-c2nc(N3CCOCC3)nc3c2CCN3c2ccccn2)c1` had an IC50 greater than 50000 nM.

In data set [12], `Oc1cccc(-c2nc(N3CCOCC3)nc3c2CCN3c2ccccc2)c1` registered an IC50 of 1220 nM. In [12], `Cc1cc(N2CCc3c(-c4cccc(O)c4)nc(N4CCOCC4)nc32)ccn1` yielded an IC50 of 170 nM. Still for that read-out and setting: the same measure for `Oc1cccc(-c2nc(N3CCOCC3)nc3c2CCN3c2ccnc(O)c2)c1`: 200 nM; for `Oc1cccc(-c2nc(N3CCOCC3)nc3c2CCN3c2ccc3ncccc3c2)c1`: greater than 50000 nM; for `Oc1cccc(-c2nc(N3CCOCC3)nc3c2CCN3c2nccs2)c1`: 49 nM. As to `Cn1ccc(N2CCc3c(-c4cccc(O)c4)nc(N4CCOCC4)nc32)n1`, the midpoint of inhibition in [12], the IC50, lay at 230 nM. With `COc1cccc(-c2nc(N3CCOCC3)nc3c2CCN3c2ccncc2)c1`, 410 nM corresponded to half-maximal inhibition in data set [12] (IC50).

Molecule `Cc1ccc(-c2nc(N3CCOCC3)nc3c2CCN3c2ccncc2)cc1O` came in with an IC50 in [12] greater than 50000 nM. The same measure, in the same setting: to `Cc1c(O)cccc1-c1nc(N2CCOCC2)nc2c1CCN2c1ccncc1` belongs greater than 50000 nM; to `Nc1cccc(-c2nc(N3CCOCC3)nc3c2CCN3c2ccncc2)c1`, 3700 nM; to `O=C(O)c1cccc(-c2nc(N3CCOCC3)nc3c2CCN3c2ccncc2)c1`, greater than 50000 nM.

These data come from ChEMBL document CHEMBL2311318, “Lead optimization of a dihydropyrrolopyrimidine inhibitor against phosphoinositide 3-kinase (PI3K) to improve the phenol glucuronic acid conjugation” (Bioorg Med Chem Lett, 2013).
